{"source": "ChEMBL document CHEMBL1155777", "about": "“Increased survival after gemfibrozil treatment of severe mouse influenza” (Antimicrob Agents Chemother, 2007)", "key": {"[1]": {"system": "H2N2 subtype", "assay": "Antiviral activity against Influenza A virus (A/Japan/305/57(H2N2)) infected BALB/c mouse assessed as infection-induced weight loss at 20 mg/kg, ip administered once daily from day 4 to 10 post viral challenge measured on day 10 postinfection", "type": "functional, Influenza A virus (A/Japan/305/1957(H2N2))", "settings": "route intraperitoneal", "method_in_brief": "(§1)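 Gemfibrozil in 100% propylene glycol, 10 µl/mouse i.p., once daily days 4–10 after virus exposure; vehicle-only controls on the same days. Mice weighed before infection, then daily days 4–12 inclusive; loss tracked against pre-infection weight.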"}, "[2]": {"system": "H2N2 subtype", "assay": "Antiviral activity against Influenza A virus (A/Japan/305/57(H2N2)) infected BALB/c mouse assessed as infection-induced weight loss at 40 mg/kg, ip administered once daily from day 4 to 10 post viral challenge measured on day 12 postinfection", "type": "functional, Influenza A virus (A/Japan/305/1957(H2N2))", "settings": "route intraperitoneal", "method_in_brief": "as §1"}, "[3]": {"system": "H2N2 subtype", "assay": "Antiviral activity against Influenza A virus (A/Japan/305/57(H2N2)) infected BALB/c mouse assessed as infection-induced weight loss at 20 mg/kg, ip administered once daily from day 4 to 10 post viral challenge measured on day 12 postinfection", "type": "functional, Influenza A virus (A/Japan/305/1957(H2N2))", "settings": "route intraperitoneal", "method_in_brief": "as §1"}, "[4]": {"system": "H2N2 subtype", "assay": "Antiviral activity against Influenza A virus (A/Japan/305/57(H2N2)) infected BALB/c mouse assessed as infection-induced weight loss at 20 mg/kg, ip administered once daily from day 4 to 10 post viral challenge measured on day 4 postinfection", "type": "functional, Influenza A virus (A/Japan/305/1957(H2N2))", "settings": "route intraperitoneal", "method_in_brief": "as §1"}, "[5]": {"system": "H2N2 subtype", "assay": "Antiviral activity against Influenza A virus (A/Japan/305/57(H2N2)) infected BALB/c mouse assessed as infection-induced weight loss at 60 mg/kg, ip administered once daily from day 4 to 10 post viral challenge measured on day 12 postinfection", "type": "functional, Influenza A virus (A/Japan/305/1957(H2N2))", "settings": "route intraperitoneal", "method_in_brief": "as §1"}, "[6]": {"system": "H2N2 subtype", "assay": "Antiviral activity against Influenza A virus (A/Japan/305/57(H2N2)) infected BALB/c mouse assessed as infection-induced weight loss at 60 mg/kg, ip administered once daily from day 4 to 10 post viral challenge measured on day 8 postinfection", "type": "functional, Influenza A virus (A/Japan/305/1957(H2N2))", "settings": "route intraperitoneal", "method_in_brief": "as §1"}, "[7]": {"system": "H2N2 subtype", "assay": "Antiviral activity against Influenza A virus (A/Japan/305/57(H2N2)) infected BALB/c mouse assessed as infection-induced weight loss at 60 mg/kg, ip administered once daily from day 4 to 10 post viral challenge measured on day 4 postinfection", "type": "functional, Influenza A virus (A/Japan/305/1957(H2N2))", "settings": "route intraperitoneal", "method_in_brief": "as §1"}, "[8]": {"system": "H2N2 subtype", "assay": "Antiviral activity against Influenza A virus (A/Japan/305/57(H2N2)) infected BALB/c mouse assessed as mouse survival at 20 mg/kg, ip administered once daily from day 4 to 10 post viral challenge", "type": "functional, Influenza A virus (A/Japan/305/1957(H2N2))", "settings": "96 h, route intraperitoneal", "method_in_brief": "(§2)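 Propylene glycol vehicle, 10 µl/mouse i.p., once daily days 4–10 post-infection; vehicle controls. Survival followed 30 days. 20/40/60 mg/kg in one experiment (n = 9–10 per group); 60 mg/kg also pooled from four experiments (vehicle n = 50, drug n = 46). Log rank test on survival time; Cox proportional hazards model for hazard ratios.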"}, "[9]": {"system": "H2N2 subtype", "assay": "Antiviral activity against Influenza A virus (A/Japan/305/57(H2N2)) infected BALB/c mouse assessed as infection-induced weight loss at 40 mg/kg, ip administered once daily from day 4 to 10 post viral challenge measured on day 10 postinfection", "type": "functional, Influenza A virus (A/Japan/305/1957(H2N2))", "settings": "route intraperitoneal", "method_in_brief": "as §1"}, "[10]": {"system": "H2N2 subtype", "assay": "Antiviral activity against Influenza A virus (A/Japan/305/57(H2N2)) infected BALB/c mouse assessed as infection-induced weight loss at 40 mg/kg, ip administered once daily from day 4 to 10 post viral challenge measured on day 4 postinfection", "type": "functional, Influenza A virus (A/Japan/305/1957(H2N2))", "settings": "route intraperitoneal", "method_in_brief": "as §1"}, "[11]": {"system": "H2N2 subtype", "assay": "Antiviral activity against Influenza A virus (A/Japan/305/57(H2N2)) infected BALB/c mouse assessed as infection-induced weight loss at 40 mg/kg, ip administered once daily from day 4 to 10 post viral challenge measured on day 6 postinfection", "type": "functional, Influenza A virus (A/Japan/305/1957(H2N2))", "settings": "route intraperitoneal", "method_in_brief": "as §1"}, "[12]": {"system": "H2N2 subtype", "assay": "Antiviral activity against Influenza A virus (A/Japan/305/57(H2N2)) infected BALB/c mouse assessed as infection-induced weight loss at 20 mg/kg, ip administered once daily from day 4 to 10 post viral challenge measured on day 6 postinfection", "type": "functional, Influenza A virus (A/Japan/305/1957(H2N2))", "settings": "route intraperitoneal", "method_in_brief": "as §1"}, "[13]": {"system": "H2N2 subtype", "assay": "Antiviral activity against Influenza A virus (A/Japan/305/57(H2N2)) infected BALB/c mouse assessed as infection-induced weight loss at 20 mg/kg, ip administered once daily from day 4 to 10 post viral challenge measured on day 8 postinfection", "type": "functional, Influenza A virus (A/Japan/305/1957(H2N2))", "settings": "route intraperitoneal", "method_in_brief": "as §1"}, "[14]": {"system": "H2N2 subtype", "assay": "Antiviral activity against Influenza A virus (A/Japan/305/57(H2N2)) infected BALB/c mouse assessed as mouse survival at 60 mg/kg, ip administered once daily from day 4 to 10 post viral challenge", "type": "functional, Influenza A virus (A/Japan/305/1957(H2N2))", "settings": "96 h, route intraperitoneal", "method_in_brief": "as §2"}, "[15]": {"system": "Mus musculus", "assay": "Increase in survival of LPS-induced BALB/c mouse severe systemic infection model at 60 mg/kg, ip administered as single dose 2 hrs before LPS challenge", "type": "functional", "settings": "route intraperitoneal"}, "[16]": {"assay": "Toxicity in mouse assessed as lethal dose", "type": "organism-based", "settings": "in vivo"}, "[17]": {"system": "H2N2 subtype", "assay": "Antiviral activity against Influenza A virus (A/Japan/305/57(H2N2)) infected BALB/c mouse assessed as infection-induced weight loss at 60 mg/kg, ip administered once daily from day 4 to 10 post viral challenge measured on day 10 postinfection", "type": "functional, Influenza A virus (A/Japan/305/1957(H2N2))", "settings": "route intraperitoneal", "method_in_brief": "as §1"}, "[18]": {"system": "H2N2 subtype", "assay": "Antiviral activity against Influenza A virus (A/Japan/305/57(H2N2)) infected BALB/c mouse assessed as infection-induced weight loss at 60 mg/kg, ip administered once daily from day 4 to 10 post viral challenge measured on day 6 postinfection", "type": "functional, Influenza A virus (A/Japan/305/1957(H2N2))", "settings": "route intraperitoneal", "method_in_brief": "as §1"}, "[19]": {"system": "H2N2 subtype", "assay": "Antiviral activity against Influenza A virus (A/Japan/305/57(H2N2)) infected BALB/c mouse assessed as mouse survival at 40 mg/kg, ip administered once daily from day 4 to 10 post viral challenge", "type": "functional, Influenza A virus (A/Japan/305/1957(H2N2))", "settings": "96 h, route intraperitoneal", "method_in_brief": "as §2"}, "[20]": {"system": "H2N2 subtype", "assay": "Antiviral activity against Influenza A virus (A/Japan/305/57(H2N2)) infected BALB/c mouse assessed as infection-induced weight loss at 40 mg/kg, ip administered once daily from day 4 to 10 post viral challenge measured on day 8 postinfection", "type": "functional, Influenza A virus (A/Japan/305/1957(H2N2))", "settings": "route intraperitoneal", "method_in_brief": "as §1"}, "[21]": {"system": "Mus musculus", "assay": "Increase in survival of LPS-induced BALB/c mouse severe systemic infection model at 60 mg/kg, ip administered as single dose 1 hr before LPS challenge", "type": "functional", "settings": "route intraperitoneal", "method_in_brief": "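LPS (E. coli O111:B4) 30 mg/kg i.p.; single 60 mg/kg i.p. dose in propylene glycol given 1 h before LPS; vehicle-only controls. n = 20 per group, single experiment; survival followed 14 days; log rank test.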"}}, "data": [{"compound": "Cc1ccc(C)c(OCCCC(C)(C)C(=O)O)c1", "note": "[GEMFIBROZIL]", "values": [{"measurement": "Activity", "setting": "[1]", "result": 75.2, "unit": "%"}, {"measurement": "Activity", "setting": "[2]", "result": 77.1, "unit": "%"}, {"measurement": "Activity", "setting": "[3]", "result": 79, "unit": "%"}, {"measurement": "Activity", "setting": "[4]", "result": 87.9, "unit": "%"}, {"measurement": "Activity", "setting": "[5]", "result": 81.8, "unit": "%"}, {"measurement": "Activity", "setting": "[6]", "result": 73.2, "unit": "%"}, {"measurement": "Activity", "setting": "[7]", "result": 86.5, "unit": "%"}, {"measurement": "survival at 20 mg/kg", "setting": "[8]", "result": 30, "unit": "%"}, {"measurement": "Activity", "setting": "[9]", "result": 73.4, "unit": "%"}, {"measurement": "Activity", "setting": "[10]", "result": 87, "unit": "%"}, {"measurement": "Activity", "setting": "[11]", "result": 75.6, "unit": "%"}, {"measurement": "Activity", "setting": "[12]", "result": 77.5, "unit": "%"}, {"measurement": "Activity", "setting": "[13]", "result": 75.1, "unit": "%"}, {"measurement": "survival at 60 mg/kg", "setting": "[14]", "result": 52, "unit": "%"}, {"measurement": "survival at 60 mg/kg", "setting": "[15]", "result": 10, "unit": "%"}, {"measurement": "LD50", "setting": "[16]", "result": 3160, "unit": "mg/kg"}, {"measurement": "Activity", "setting": "[17]", "result": 78, "unit": "%"}, {"measurement": "Activity", "setting": "[18]", "result": 77.1, "unit": "%"}, {"measurement": "survival at 40 mg/kg", "setting": "[19]", "result": 44, "unit": "%"}, {"measurement": "Activity", "setting": "[20]", "result": 72.2, "unit": "%"}, {"measurement": "survival at 60 mg/kg", "setting": "[21]", "result": 25, "unit": "%"}]}]}
